Laboratory results: ChEMBL document CHEMBL2086328, “¹⁸F-labeled 2-phenylquinoxaline derivatives as potential positron emission tomography probes for in vivo imaging of β-amyloid plaques” (Eur J Med Chem, 2012)
Each block holds one compound with its values, some of them ahead of it. Activity calls are given as the source filed them. The rule behind the calls is not given here.

Key:
[1] = biological target: Amyloid-beta precursor protein (Homo sapiens) (UniProt P05067); assay: Binding affinity to beta-amyloid in normal human brain at 1.85 MBq/[…] after 1 hr by thioflavin-S based autoradiography; details: 1.85 M, tested as the 18F-labelled form
Amyloid-beta precursor protein (Homo sapiens), sequence (P05067 whole entry): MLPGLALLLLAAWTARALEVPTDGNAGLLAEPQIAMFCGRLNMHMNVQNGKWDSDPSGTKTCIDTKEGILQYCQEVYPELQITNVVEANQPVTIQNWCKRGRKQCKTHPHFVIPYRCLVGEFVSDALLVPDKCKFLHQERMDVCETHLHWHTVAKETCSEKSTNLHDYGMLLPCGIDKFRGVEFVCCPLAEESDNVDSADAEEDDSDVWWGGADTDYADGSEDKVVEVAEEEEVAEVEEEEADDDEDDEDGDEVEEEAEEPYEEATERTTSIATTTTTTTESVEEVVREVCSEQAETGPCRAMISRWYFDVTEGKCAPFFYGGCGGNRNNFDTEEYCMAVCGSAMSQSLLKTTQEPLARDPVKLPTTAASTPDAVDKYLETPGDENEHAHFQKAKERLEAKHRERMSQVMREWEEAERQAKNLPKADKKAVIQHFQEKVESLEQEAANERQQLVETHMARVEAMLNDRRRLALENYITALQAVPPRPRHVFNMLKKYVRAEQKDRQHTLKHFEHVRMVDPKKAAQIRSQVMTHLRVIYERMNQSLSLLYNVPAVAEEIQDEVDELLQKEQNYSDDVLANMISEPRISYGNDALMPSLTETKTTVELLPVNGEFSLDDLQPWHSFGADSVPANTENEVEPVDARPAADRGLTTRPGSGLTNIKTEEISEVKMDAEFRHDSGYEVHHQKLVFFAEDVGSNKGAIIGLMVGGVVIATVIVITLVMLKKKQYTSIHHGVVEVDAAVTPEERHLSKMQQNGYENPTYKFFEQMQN
Procedure, shortened: (§1)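 Paraffin human temporal-lobe sections (5 µm; AD case or control) deparaffinized through xylene and graded ethanol, then PBS (0.2 M, pH 7.4) for 30 min. Incubated with 18F tracer (1.85 MBq/200 µL), 1 h, room temperature; washed in 40% EtOH, rinsed in water; phosphor plate exposure 2 h.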

Mus musculus = organism: Mus musculus; assay: Binding affinity to beta-amyloid in APPswe/PSEN1 transgenic C57BL6 mouse model brain at 1.85 MBq/[…] after 1 hr by thioflavin-S based autoradiography; details: 1.85 M, tested as the 18F-labelled form
Procedure, shortened: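 Transgenic mouse brain sections deparaffinized, then incubated with 18F tracer (1.85 MBq/200 µL) for 1 h at room temperature. Washed in 40% EtOH, phosphor-imaged after 2 h exposure. Same sections then stained with 0.125% thioflavin-S in 10% EtOH for 3 min and imaged by fluorescence (excitation 405 nm, long-pass 505 nm).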

[2] = Displacement of [125I]IMPY from amyloid beta (1 to 42) after 2 hrs by gamma counting
Procedure, shortened: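 Competition binding against [125I]IMPY (radiochemical purity >95%) on Aβ1-42 aggregates with 1% BSA solution; inhibitor 10^-4–10^-9.5 M; 37 °C, 2 h. Free and bound separated by vacuum filtration on GF/B filters, three PBS washes (0.02 M, pH 7.4, room temperature); filters gamma-counted. Three repeats; IC50 fitted, Ki from Cheng–Prusoff.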

[3] = biological target: Amyloid-beta precursor protein (Homo sapiens) (UniProt P05067); assay: Binding affinity to beta-amyloid in Alzheimer's disease patient brain at 1.85 MBq/[…] after 1 hr by thioflavin-S based autoradiography; details: 1.85 M, tested as the 18F-labelled form; procedure, shortened: as §1
Lung [4] = assay: Biodistribution in ICR mouse lung at 370 kBq, iv after 30 mins by gamma counting; type: ADME, organism-based; details: in vivo, 0.5 h
Procedure, shortened: (§2)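 Male ICR mice (five weeks, 20–22 g), tail-vein injection of 18F tracer in 0.1 mL saline with 10% EtOH. Killed by decapitation at set times, n = 5 per time point. Organs removed, weighed and gamma-counted; %ID/g wet tissue from comparison with diluted aliquots of injected dose; mean ± SD.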

Bone [5] = assay: Biodistribution in ICR mouse bone at 370 kBq, iv after 10 mins by gamma counting; type: ADME, organism-based, Bone element; details: in vivo; procedure, shortened: as §2
Intestine [6] = assay: Biodistribution in ICR mouse intestine at 370 kBq, iv after 30 mins by gamma counting; type: ADME, organism-based; details: in vivo, 0.5 h; procedure, shortened: as §2
Stomach [7] = assay: Biodistribution in ICR mouse stomach at 370 kBq, iv after 60 mins by gamma counting; type: ADME, organism-based; details: in vivo, 1 h; procedure, shortened: as §2
Bone [8] = assay: Biodistribution in ICR mouse bone at 370 kBq, iv after 60 mins by gamma counting; type: ADME, organism-based, Bone element; details: in vivo, 1 h; procedure, shortened: as §2
Brain [9] = assay: Biodistribution in ICR mouse brain at 370 kBq, iv after 10 mins by gamma counting; type: ADME, organism-based; details: in vivo; procedure, shortened: as §2
Blood [10] = assay: Biodistribution in ICR mouse blood at 370 kBq, iv after 10 mins by gamma counting; type: ADME, organism-based; details: in vivo; procedure, shortened: as §2
Liver [11] = assay: Biodistribution in ICR mouse liver at 370 kBq, iv after 60 mins by gamma counting; type: ADME, organism-based; details: in vivo, 1 h; procedure, shortened: as §2
Heart [12] = assay: Biodistribution in ICR mouse heart at 370 kBq, iv after 10 mins by gamma counting; type: ADME, organism-based; details: in vivo; procedure, shortened: as §2
Heart [13] = assay: Biodistribution in ICR mouse heart at 370 kBq, iv after 30 mins by gamma counting; type: ADME, organism-based; details: in vivo, 0.5 h; procedure, shortened: as §2
Lung [14] = assay: Biodistribution in ICR mouse lung at 370 kBq, iv after 10 mins by gamma counting; type: ADME, organism-based; details: in vivo; procedure, shortened: as §2
Spleen [15] = assay: Biodistribution in ICR mouse spleen at 370 kBq, iv after 30 mins by gamma counting; type: ADME, organism-based; details: in vivo, 0.5 h; procedure, shortened: as §2
Brain [16] = assay: Biodistribution in ICR mouse brain at 370 kBq, iv after 30 mins by gamma counting; type: ADME, organism-based; details: in vivo, 0.5 h; procedure, shortened: as §2
Brain [17] = assay: Biodistribution in ICR mouse brain at 370 kBq, iv after 2 mins by gamma counting; type: ADME, organism-based; details: in vivo; procedure, shortened: as §2
Heart [18] = assay: Biodistribution in ICR mouse heart at 370 kBq, iv after 60 mins by gamma counting; type: ADME, organism-based; details: in vivo, 1 h; procedure, shortened: as §2
Spleen [19] = assay: Biodistribution in ICR mouse spleen at 370 kBq, iv after 60 mins by gamma counting; type: ADME, organism-based; details: in vivo, 1 h; procedure, shortened: as §2
Bone [20] = assay: Biodistribution in ICR mouse bone at 370 kBq, iv after 30 mins by gamma counting; type: ADME, organism-based, Bone element; details: in vivo, 0.5 h; procedure, shortened: as §2
Liver [21] = assay: Biodistribution in ICR mouse liver at 370 kBq, iv after 10 mins by gamma counting; type: ADME, organism-based; details: in vivo; procedure, shortened: as §2
Lung [22] = assay: Biodistribution in ICR mouse lung at 370 kBq, iv after 2 mins by gamma counting; type: ADME, organism-based; details: in vivo; procedure, shortened: as §2
Stomach [23] = assay: Biodistribution in ICR mouse stomach at 370 kBq, iv after 10 mins by gamma counting; type: ADME, organism-based; details: in vivo; procedure, shortened: as §2
Intestine [24] = assay: Biodistribution in ICR mouse intestine at 370 kBq, iv after 60 mins by gamma counting; type: ADME, organism-based; details: in vivo, 1 h; procedure, shortened: as §2
[25] = Lipophilicity, log D of the compound; type: physicochemical; details: octanol/water
Procedure, shortened: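 18F tracer (740 kBq) in 3 g n-octanol plus 3 g PBS (0.05 M, pH 7.4). Vortexed 3 min at room temperature, centrifuged 5 min at 3000 rpm; weighed samples from octanol and buffer layers counted.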

Kidney [26] = assay: Biodistribution in ICR mouse kidney at 370 kBq, iv after 2 mins by gamma counting; type: ADME, organism-based; details: in vivo; procedure, shortened: as §2
Spleen [27] = assay: Biodistribution in ICR mouse spleen at 370 kBq, iv after 2 mins by gamma counting; type: ADME, organism-based; details: in vivo; procedure, shortened: as §2
Blood [28] = assay: Biodistribution in ICR mouse blood at 370 kBq, iv after 60 mins by gamma counting; type: ADME, organism-based; details: in vivo, 1 h; procedure, shortened: as §2
Intestine [29] = assay: Biodistribution in ICR mouse intestine at 370 kBq, iv after 10 mins by gamma counting; type: ADME, organism-based; details: in vivo; procedure, shortened: as §2
Bone [30] = assay: Biodistribution in ICR mouse bone at 370 kBq, iv after 2 mins by gamma counting; type: ADME, organism-based, Bone element; details: in vivo; procedure, shortened: as §2
Liver [31] = assay: Biodistribution in ICR mouse liver at 370 kBq, iv after 30 mins by gamma counting; type: ADME, organism-based; details: in vivo, 0.5 h; procedure, shortened: as §2
Heart [32] = assay: Biodistribution in ICR mouse heart at 370 kBq, iv after 2 mins by gamma counting; type: ADME, organism-based; details: in vivo; procedure, shortened: as §2
Kidney [33] = assay: Biodistribution in ICR mouse kidney at 370 kBq, iv after 30 mins by gamma counting; type: ADME, organism-based; details: in vivo, 0.5 h; procedure, shortened: as §2
Blood [34] = assay: Biodistribution in ICR mouse blood at 370 kBq, iv after 2 mins by gamma counting; type: ADME, organism-based; details: in vivo; procedure, shortened: as §2
Lung [35] = assay: Biodistribution in ICR mouse lung at 370 kBq, iv after 60 mins by gamma counting; type: ADME, organism-based; details: in vivo, 1 h; procedure, shortened: as §2
Stomach [36] = assay: Biodistribution in ICR mouse stomach at 370 kBq, iv after 30 mins by gamma counting; type: ADME, organism-based; details: in vivo, 0.5 h; procedure, shortened: as §2
Kidney [37] = assay: Biodistribution in ICR mouse kidney at 370 kBq, iv after 10 mins by gamma counting; type: ADME, organism-based; details: in vivo; procedure, shortened: as §2
Brain [38] = assay: Biodistribution in ICR mouse brain at 370 kBq, iv after 60 mins by gamma counting; type: ADME, organism-based; details: in vivo, 1 h; procedure, shortened: as §2
Intestine [39] = assay: Biodistribution in ICR mouse intestine at 370 kBq, iv after 2 mins by gamma counting; type: ADME, organism-based; details: in vivo; procedure, shortened: as §2
Kidney [40] = assay: Biodistribution in ICR mouse kidney at 370 kBq, iv after 60 mins by gamma counting; type: ADME, organism-based; details: in vivo, 1 h; procedure, shortened: as §2
Brain [41] = assay: Ratio of drug level in ICR mouse brain after 2 mins to ICR mouse brain after 60 mins at 370 kBq, iv; type: ADME, organism-based; details: in vivo
Procedure, shortened: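 Same intravenous study in ICR mice (370 kBq 18F tracer in saline/10% EtOH, n = 5 per time point). Ratio is brain %ID/g at 2 min divided by brain %ID/g at 60 min post-injection.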

Liver [42] = assay: Biodistribution in ICR mouse liver at 370 kBq, iv after 2 mins by gamma counting; type: ADME, organism-based; details: in vivo; procedure, shortened: as §2
Blood [43] = assay: Biodistribution in ICR mouse blood at 370 kBq, iv after 30 mins by gamma counting; type: ADME, organism-based; details: in vivo, 0.5 h; procedure, shortened: as §2
Spleen [44] = assay: Biodistribution in ICR mouse spleen at 370 kBq, iv after 10 mins by gamma counting; type: ADME, organism-based; details: in vivo; procedure, shortened: as §2
Stomach [45] = assay: Biodistribution in ICR mouse stomach at 370 kBq, iv after 2 mins by gamma counting; type: ADME, organism-based; details: in vivo; procedure, shortened: as §2
[46] = Binding affinity to beta-amyloid

Activity [1]: inactive | Activity (Mus musculus): Active | Ki [2]: 5.3 nM | Activity [3]: Active
SMILES: CNc1ccc2nc(-c3ccc(OCCOCCOCCF)cc3)cnc2c1

Drug uptake (Lung [4]): 1.76 % ID/g | Drug uptake (Bone [5]): 1 % ID/g | Drug uptake (Intestine [6]): 32.83 %ID | Drug uptake (Stomach [7]): 6.53 %ID | Drug uptake (Bone [8]): 1.78 % ID/g | Drug uptake (Brain [9]): 1.44 % ID/g | Drug uptake (Blood [10]): 3.32 % ID/g | Drug uptake (Liver [11]): 4.89 % ID/g | Drug uptake (Heart [12]): 1.76 % ID/g | Drug uptake (Heart [13]): 1.19 % ID/g | Drug uptake (Lung [14]): 2.4 % ID/g | Drug uptake (Spleen [15]): 1.21 % ID/g | Drug uptake (Brain [16]): 0.83 % ID/g | Drug uptake (Brain [17]): 2.49 % ID/g | Drug uptake (Heart [18]): 1.03 % ID/g | Drug uptake (Spleen [19]): 0.94 % ID/g | Drug uptake (Bone [20]): 1.12 % ID/g | Drug uptake (Liver [21]): 14.09 % ID/g | Drug uptake (Lung [22]): 4.07 % ID/g | Drug uptake (Stomach [23]): 2.81 %ID | Drug uptake (Intestine [24]): 39.02 %ID | logD [25]: 2.79 | Drug uptake (Kidney [26]): 5.52 % ID/g | Drug uptake (Spleen [27]): 2.07 % ID/g | Drug uptake (Blood [28]): 1.54 % ID/g | Drug uptake (Intestine [29]): 12.26 %ID | Drug uptake (Bone [30]): 1.49 % ID/g | Drug uptake (Liver [31]): 7.9 % ID/g | Drug uptake (Heart [32]): 3.21 % ID/g | Drug uptake (Kidney [33]): 3.27 % ID/g | Drug uptake (Blood [34]): 5.51 % ID/g | Drug uptake (Lung [35]): 1.15 % ID/g | Drug uptake (Stomach [36]): 3.21 %ID | Drug uptake (Kidney [37]): 3.91 % ID/g | Drug uptake (Brain [38]): 0.64 % ID/g | Drug uptake (Intestine [39]): 6.06 %ID | Drug uptake (Kidney [40]): 1.65 % ID/g | Ratio (Brain [41]): 3.89 | Drug uptake (Liver [42]): 14.18 % ID/g | Drug uptake (Blood [43]): 2.38 % ID/g | Drug uptake (Spleen [44]): 1.65 % ID/g | Drug uptake (Stomach [45]): 1.55 %ID
SMILES: CNc1ccc2nc(-c3ccc(OCCOCCOCC[18F])cc3)cnc2c1

Ki [46]: 0.74 nM
SMILES: CNc1ccc(-c2nc3ccc(O)cc3s2)cc1[18F] [FLUTEMETAMOL F 18]

Ki [46]: 1.7 nM
SMILES: [11CH3]Nc1ccc(-c2nc3ccc(O)cc3s2)cn1
